In PubChem BioAssay AID588438 (The Scripps Research Institute Molecular Screening Center, 2011):
Calls of active or inactive are those of the source.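 Rule for the calls: active = IC50 of 1 µM or lower against any of the four PAD enzymes tested; inactive = the rest.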

Experiments:
Assay in all cases: PAD1-4 enzyme inhibition potency, late-stage follow-up, selectivity assay for PAD4 inhibitor project, biochemical, colorimetric, BAEE substrate, recombinant PAD1-4 (AID 588438)
[1] = target: Protein-arginine deiminase type-3 (Homo sapiens) (UniProt Q9ULW8); settings: recombinant PAD1-4, BAEE citrulline colorimetric absorbance; PAD3
Protein-arginine deiminase type-3 (Homo sapiens), sequence (Q9ULW8 whole entry, looked up): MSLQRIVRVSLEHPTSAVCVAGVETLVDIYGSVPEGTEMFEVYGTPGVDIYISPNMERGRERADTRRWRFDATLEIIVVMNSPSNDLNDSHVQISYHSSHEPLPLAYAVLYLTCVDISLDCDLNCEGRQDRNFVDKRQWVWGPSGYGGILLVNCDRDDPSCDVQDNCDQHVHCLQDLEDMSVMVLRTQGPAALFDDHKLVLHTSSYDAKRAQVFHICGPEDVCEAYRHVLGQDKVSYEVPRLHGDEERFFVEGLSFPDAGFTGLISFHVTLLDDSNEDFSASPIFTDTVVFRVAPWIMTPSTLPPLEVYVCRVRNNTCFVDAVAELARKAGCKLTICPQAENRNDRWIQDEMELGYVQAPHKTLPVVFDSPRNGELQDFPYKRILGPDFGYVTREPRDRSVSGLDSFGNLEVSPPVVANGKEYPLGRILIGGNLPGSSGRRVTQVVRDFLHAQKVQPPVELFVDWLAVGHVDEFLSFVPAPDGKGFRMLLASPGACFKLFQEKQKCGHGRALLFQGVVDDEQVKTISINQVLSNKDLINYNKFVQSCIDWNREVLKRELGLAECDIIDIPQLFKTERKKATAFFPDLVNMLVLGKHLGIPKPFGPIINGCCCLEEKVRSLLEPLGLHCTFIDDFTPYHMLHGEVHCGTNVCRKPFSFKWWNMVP
Procedure, shortened: (§1)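 Assay system: recombinant PAD1–4 enzymes; Dosing: 7-point inhibitor series; Medium: pH 7.6 Tris buffer with calcium; Replication: duplicate per concentration; Signal: citrulline color absorbance at 540 nm; Times: 15 min preincubation plus 15 min reaction, 37 °C; Also added: 10 mM BAEE substrate.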

[2] = target: Protein-arginine deiminase type-4 (Homo sapiens) (UniProt Q9UM07); settings: recombinant PAD1-4, BAEE citrulline colorimetric absorbance; PAD4
Protein-arginine deiminase type-4 (Homo sapiens), sequence (Q9UM07 whole entry, looked up): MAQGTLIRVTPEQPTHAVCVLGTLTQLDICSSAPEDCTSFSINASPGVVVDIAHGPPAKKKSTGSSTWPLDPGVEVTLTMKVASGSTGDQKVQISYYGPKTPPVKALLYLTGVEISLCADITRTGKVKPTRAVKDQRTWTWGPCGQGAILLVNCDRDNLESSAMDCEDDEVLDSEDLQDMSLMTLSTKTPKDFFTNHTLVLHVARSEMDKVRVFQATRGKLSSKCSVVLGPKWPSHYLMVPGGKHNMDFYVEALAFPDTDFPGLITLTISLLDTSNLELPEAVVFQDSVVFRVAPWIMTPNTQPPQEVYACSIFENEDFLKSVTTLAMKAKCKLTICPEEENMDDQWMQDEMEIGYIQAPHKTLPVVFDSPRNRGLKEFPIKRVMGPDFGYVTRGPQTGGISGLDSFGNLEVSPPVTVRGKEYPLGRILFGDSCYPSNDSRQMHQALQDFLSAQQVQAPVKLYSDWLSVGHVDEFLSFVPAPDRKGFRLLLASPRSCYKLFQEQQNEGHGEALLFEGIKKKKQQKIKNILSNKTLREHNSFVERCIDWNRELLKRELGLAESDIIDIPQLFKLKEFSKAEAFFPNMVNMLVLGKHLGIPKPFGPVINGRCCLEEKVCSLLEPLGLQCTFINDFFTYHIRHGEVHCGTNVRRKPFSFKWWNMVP
Procedure, shortened: as §1

[3] = target: Protein-arginine deiminase type-1 (Homo sapiens) (UniProt Q9ULC6); settings: recombinant PAD1-4, BAEE citrulline colorimetric absorbance; PAD1
Protein-arginine deiminase type-1 (Homo sapiens), sequence (Q9ULC6 whole entry, looked up): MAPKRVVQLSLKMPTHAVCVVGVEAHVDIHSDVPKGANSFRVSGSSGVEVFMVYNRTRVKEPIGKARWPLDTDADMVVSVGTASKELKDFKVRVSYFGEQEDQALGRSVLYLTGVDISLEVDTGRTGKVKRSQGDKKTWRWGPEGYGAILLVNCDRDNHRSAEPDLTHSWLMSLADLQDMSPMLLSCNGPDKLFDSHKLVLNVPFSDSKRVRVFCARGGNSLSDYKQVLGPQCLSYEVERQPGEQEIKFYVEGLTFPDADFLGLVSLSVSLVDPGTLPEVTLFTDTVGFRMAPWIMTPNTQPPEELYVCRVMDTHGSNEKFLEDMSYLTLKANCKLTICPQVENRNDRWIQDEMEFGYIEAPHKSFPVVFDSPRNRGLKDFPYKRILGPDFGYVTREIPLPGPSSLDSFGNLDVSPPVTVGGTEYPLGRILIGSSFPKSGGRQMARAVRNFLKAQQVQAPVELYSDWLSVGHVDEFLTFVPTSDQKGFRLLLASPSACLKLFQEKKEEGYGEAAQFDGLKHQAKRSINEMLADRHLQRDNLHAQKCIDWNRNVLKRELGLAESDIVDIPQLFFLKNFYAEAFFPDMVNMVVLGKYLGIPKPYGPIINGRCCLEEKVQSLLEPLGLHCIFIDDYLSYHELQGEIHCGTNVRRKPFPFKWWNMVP
Procedure, shortened: as §1

[4] = target: Protein-arginine deiminase type-2 (Homo sapiens) (UniProt Q9Y2J8); settings: recombinant PAD1-4, BAEE citrulline colorimetric absorbance; PAD2
Protein-arginine deiminase type-2 (Homo sapiens), sequence (Q9Y2J8 whole entry, looked up): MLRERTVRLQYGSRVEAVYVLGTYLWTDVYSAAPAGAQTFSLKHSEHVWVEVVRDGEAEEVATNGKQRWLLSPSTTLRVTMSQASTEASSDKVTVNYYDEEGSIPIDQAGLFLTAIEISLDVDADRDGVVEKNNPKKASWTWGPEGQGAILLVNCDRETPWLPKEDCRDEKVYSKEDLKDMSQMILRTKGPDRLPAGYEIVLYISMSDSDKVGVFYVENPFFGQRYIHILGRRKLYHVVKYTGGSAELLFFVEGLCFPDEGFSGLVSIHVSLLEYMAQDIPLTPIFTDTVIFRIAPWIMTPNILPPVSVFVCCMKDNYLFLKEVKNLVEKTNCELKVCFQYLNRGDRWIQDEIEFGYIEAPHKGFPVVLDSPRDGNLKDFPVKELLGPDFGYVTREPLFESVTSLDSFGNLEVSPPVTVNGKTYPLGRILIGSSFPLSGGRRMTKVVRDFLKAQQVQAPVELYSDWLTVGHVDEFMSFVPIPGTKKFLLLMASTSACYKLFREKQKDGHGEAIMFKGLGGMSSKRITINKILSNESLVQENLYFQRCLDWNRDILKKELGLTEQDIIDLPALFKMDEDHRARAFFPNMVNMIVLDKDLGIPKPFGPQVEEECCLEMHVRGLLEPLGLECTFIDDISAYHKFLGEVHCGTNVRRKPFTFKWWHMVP
Procedure, shortened: as §1

IC50 [1]: 330 nM | IC50 [2]: 880 nM | IC50 [3]: inactive | IC50 [4]: 420 nM
SMILES: COC(=O)c1cccc(-c2ccc3c(n2)C(=O)C(N)=CC3=O)n1
